Our source for the Activity values is ChEMBL document CHEMBL1152481, “Synthesis of 2-(4-substitutedmethylpiperazin-1-yl)-N-(3,4-dihydro-3-oxo-2H-benzo[b][1,4]oxazin-7-yl)acetamides and their positive inotropic evaluation” (2009).

Activity calls are given as the source filed them. The calls are words filed in the database; no cut-off is given here.

The species entered for test [1] is Oryctolagus cuniculus. Nature of the test: Negative inotropic activity in perfused rabbit left atrium assessed as stroke volume at 10 uM. Particulars: Cardiac atrium. It counts as functional, tissue-based. Summed up: (§1)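 Field-stimulated at a fixed 1.5 Hz, 60 min stabilization. Single dose, DMSO-dissolved and buffer-diluted, applied after a control circulation; 12-min circulations. Stroke volume read from the cannula water column at end diastole every 2 min, reported as mean % increase.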

Test [2] can be described thus: Positive inotropic activity in perfused rabbit left atrium assessed as increase in stroke volume at 10 uM. The test is classed as functional, Oryctolagus cuniculus, Cardiac atrium. Summed up:
as §1

For test [3], the species on record is Oryctolagus cuniculus. Nature of the test: Positive inotropic activity in perfused rabbit left atrium assessed as increase in stroke volume at 10 uM/L. The test is classed as functional, tissue-based. Conditions: Cardiac atrium, TDE = time-dependent effect. In short, it runs like this: as §1
A short description of test [4]: Chronotropic effect in perfused rabbit left atrium assessed as heart rate at 10 uM by electrocardiogram analysis (Rvb= 152.20 +/- 0.42 Hz). It counts as functional, Oryctolagus cuniculus, Cardiac atrium.
Test [5] can be described thus: Chronotropic effect in perfused rabbit left atrium assessed as heart rate at 10 uM by electrocardiogram analysis (Rvb= 146.80 +/- 0.09 Hz). It counts as functional, Oryctolagus cuniculus, Cardiac atrium.

Take `COc1ccc(COc2ccc3cc(CN4CCN(CC(=O)Nc5ccc6c(c5)OCC(=O)N6)CC4)ccc3c2)cc1`: the outcome in the test listed under Oryctolagus cuniculus [1] was Active.

`O=C(CN1CCN(Cc2ccccc2Br)CC1)Nc1ccc2c(c1)OCC(=O)N2`: in test [2], the Activity was found to be 1.43%.

As to `O=C(CN1CCN(Cc2ccc3cc(OCc4ccccc4)ccc3c2)CC1)Nc1ccc2c(c1)OCC(=O)N2`, in the test listed under Oryctolagus cuniculus [1], the outcome was Active.

Take `O=C(CN1CCN(Cc2ccc(Cl)cc2)CC1)Nc1ccc2c(c1)OCC(=O)N2`: the result in the test listed under Oryctolagus cuniculus [1] was Active.

On to `Cc1ccc(CN2CCN(CC(=O)Nc3ccc4c(c3)OCC(=O)N4)CC2)cc1`, for which the Activity is 5.09% in test [2], “tde” in the test filed under Oryctolagus cuniculus [3] and 142.2 Hz in test [4].

As to `O=C(CN1CCN(Cc2ccc(F)cc2)CC1)Nc1ccc2c(c1)OCC(=O)N2`, the outcome in the test listed under Oryctolagus cuniculus [1] was Active.

Regarding `Cc1ccc(COc2ccc3cc(CN4CCN(CC(=O)Nc5ccc6c(c5)OCC(=O)N6)CC4)ccc3c2)cc1`, the result in the test listed under Oryctolagus cuniculus [1] was Active.

On to `Cc1[nH]c(=O)c(C#N)cc1-c1ccncc1` [MILRINONE], for which, in test [2], the Activity came to 1.67%.

On to `O=C(CN1CCN(Cc2ccccc2F)CC1)Nc1ccc2c(c1)OCC(=O)N2`, for which the Activity was 4.29% in test [2], 139.1 Hz in test [5] and “tde” in the test filed under Oryctolagus cuniculus [3].

For the molecule `O=C(CN1CCN(Cc2c(Cl)cccc2Cl)CC1)Nc1ccc2c(c1)OCC(=O)N2`, the result in the test listed under Oryctolagus cuniculus [1] was Active.

For `COc1cccc(CN2CCN(CC(=O)Nc3ccc4c(c3)OCC(=O)N4)CC2)c1`, in test [2], the Activity is on record as 3.23%.

With `O=C(CN1CCN(Cc2cccc(Cl)c2)CC1)Nc1ccc2c(c1)OCC(=O)N2`, the outcome in the test filed under Oryctolagus cuniculus [1] was Active.

As to `O=C(CN1CCN(Cc2ccc3c(c2)OCO3)CC1)Nc1ccc2c(c1)OCC(=O)N2`, the result in the test listed under Oryctolagus cuniculus [1] was Active.

In the case of `COc1ccc(CN2CCN(CC(=O)Nc3ccc4c(c3)OCC(=O)N4)CC2)cc1`, in the test listed under Oryctolagus cuniculus [1], the result was Active.

Regarding `O=C(CN1CCN(Cc2ccc3cc(OCc4cccc(Cl)c4)ccc3c2)CC1)Nc1ccc2c(c1)OCC(=O)N2`, the outcome in the test filed under Oryctolagus cuniculus [1] was Active.

For the molecule `O=C(CN1CCN(Cc2ccccc2)CC1)Nc1ccc2c(c1)OCC(=O)N2`, the result in the test filed under Oryctolagus cuniculus [1] was Active.
